Experimental data published in ChEMBL document CHEMBL1156580, “A facile regioselective synthesis of novel spiro-thioxanthene and spiro-xanthene-9',2-[1,3,4]thiadiazole derivatives as potential analgesic and anti-inflammatory agents” (Bioorg Med Chem Lett, 2008).

Key:
Rattus norvegicus [1] = assay: Antiinflammatory activity in Sprague-Dawley rat assessed as inhibition of carrageenan-induced paw edema at 70 mg/kg, po after 4 hrs relative to control; format: functional
Summary of the method: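 Winter carrageenin paw oedema in adult male Sprague–Dawley rats (150–180 g, six per group), fasted overnight with water available. Dosing was 70 mg/kg po in 1% CMC, with controls on vehicle alone, 1 h before 0.1 mL 1.0% carrageenin into the right hind plantar region. Paw volume was read by plethysmometer before and 4 h after, giving % inhibition versus control.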

Mus musculus = assay: Analgesic activity in Swiss mouse assessed as inhibition of acetic acid-induced writhing responses at 70 mg/kg, po after 1 hr relative to control
Rattus norvegicus [2] = assay: Acute toxicity in Sprague-Dawley rat assessed as survival up to 200 mg/kg, po; format: organism-based; parameters: dose 200 mg/kg, route oral; conditions: in vivo
Summary of the method: (§1)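 Male Sprague–Dawley rats (200–250 g), housed individually under 12 h light–dark, split into four groups, each given a different single dose by oral gavage. Animals were then watched for deaths or other behavioural changes.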

Rattus norvegicus [3] = assay: Acute toxicity in Sprague-Dawley rat assessed as behavioral changes up to 200 mg/kg, po; format: organism-based; parameters: dose 200 mg/kg, route oral; conditions: in vivo; summary of the method: as §1
Rattus norvegicus [4] = assay: Acute toxicity in Sprague-Dawley rat assessed as toxicological changes up to 200 mg/kg, po; format: organism-based; parameters: dose 200 mg/kg, route oral; conditions: in vivo; summary of the method: as §1

SMILES	inhibition in vivo at 70 mg/kg (Rattus norvegicus [1])	inhibition in vivo at 70 mg/kg (Mus musculus)	Activity (Rattus norvegicus [2])	Activity (Rattus norvegicus [3])	Activity (Rattus norvegicus [4])
CC(=O)C1=NN(c2ccc(Cl)cc2)SC12c1ccccc1Oc1ccccc12	82%	72%	–	–	–
CC(=O)C1=NN(c2ccc(Br)cc2)SC12c1ccccc1Oc1ccccc12	76%	–	–	–	–
CC(C)Cc1ccc(C(C)C(=O)O)cc1 (configuration not stated) [IBUPROFEN]	92%	83.5%	–	–	–
CC(=O)C1=NN(c2ccc([N+](=O)[O-])cc2)SC12c1ccccc1Oc1ccccc12	84%	56.6%	–	–	–
CC(=O)C1=NN(c2ccccc2)C2(S1)c1ccccc1Sc1ccccc12	75%	–	–	–	–
CC(=O)C1=NN(c2ccc(Cl)cc2)C2(S1)c1ccccc1Sc1ccccc12	82%	57%	Non-toxic	Non-toxic	Non-toxic
CC(=O)C1=NN(c2ccccc2)SC12c1ccccc1Oc1ccccc12	79%	–	–	–	–
c1ccc(C2=NN(c3ccccc3)C3(S2)c2ccccc2Sc2ccccc23)cc1	85%	59%	Non-toxic	Non-toxic	Non-toxic
CCOC(=O)C1=NN(c2ccc(C)cc2)C2(S1)c1ccccc1Sc1ccccc12	71%	–	–	–	–
CC(=O)C1=NN(c2ccc([N+](=O)[O-])cc2)C2(S1)c1ccccc1Sc1ccccc12	86%	73%	–	–	–
